# Screens from PubChem BioAssay.
# Rows were chosen to be rich in hits. Some 3.9% of all compounds tested hit in one or more screens of this group.
# XBP1 UPR activ – activators of adaptive XBP1 UPR arm, primary screen, cell-based, CHO-XBP1 luciferase reporter, luminescence, uHTS; activation, % at 20 µM; 330,000 tested, 0.33% active; AID 463104, 2010; IRE1-XBP1 UPR activation; percent of tunicamycin response, DMSO as zero;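 active = versus positive control, 20 µM dose yields 30% or more activation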;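 note: 100% = tunicamycin at 10 µg/mL and 0% = DMSO only wells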
#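 Material – CHO cell line with stable XBP1 luciferase reporter · Buffer or medium – F12 plus 10% FBS · Compound – single point, 20 µM final compound, 1% DMSO · Schedule – 16-18 h cell attachment at 37 °C, then 6 h compound exposure · Signal – Steady-Glo luminescence read · Benchmarks – high control tunicamycin 10 µg/mL final, low control DMSO vehicle only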
# UPR CHOP act – activators of apoptotic CHOP UPR arm, primary screen, cell-based, CHO-CHOP luciferase reporter, luminescence, uHTS; 330,000 tested, 0.34% active; UPR activation; percent of tunicamycin response over DMSO baseline; AID 449763, 2010; activation, % at 10 µM;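 active = at 10 µM dose, activation of 40% or more, normalized to positive control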;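 note: 100% = tunicamycin at 10 µg/mL and 0% = DMSO alone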
#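 Test system: CHO CHOP reporter cells. Input: 500 CHO-CHOP cells per well. Medium: F12 with 10% FBS. Technique: luciferase luminescence. Measure: percent activation relative to tunicamycin control. Dosing: 10 µM compound, 0.5% DMSO. Timing: 16-18 h cell attachment, then 6 h compound exposure, 37 °C.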
# TIM10 inh – growth inhibitors of isogenic TIM10 control yeast, primary screen, counter-screen for tim10-1 yeast inhibitor project, luminescence, uHTS. S. cerevisiae TIM10 strain growth, BacTiter-Glo luminescence, 24 h. inhibition, % at 10 µM. 330,000 tested, 1.4% active;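 active = inhibition of 40% or more at the single tested concentration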;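 note: wild-type TIM10 isogenic control strain grown at permissive 25 °C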
# tim23-1 inh – growth inhibitors of tim23-1 mutant yeast, primary screen, luminescence, uHTS; S. cerevisiae tim23-1 growth, BacTiter-Glo luminescence, 24 h; inhibition, % at 20 µM; 330,000 tested, 1.3% active;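 active = growth inhibition of the mutant yeast at or above 50%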;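 note: temperature-sensitive mutant grown at 25 °C; plate controls were DMSO-treated mutant yeast for no effect and medium wells lacking yeast for full effect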
# tim10-1 inh – growth inhibitors of tim10-1 mutant yeast, primary screen, luminescence, uHTS | S. cerevisiae tim10-1 ts strain growth, BacTiter-Glo, 24 h | inhibition, % at 20 µM | 330,000 tested, 2.2% active;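 active = inhibition of at least 40%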;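 note: mutant grown at 25 °C; 0% = DMSO wells with yeast and 100% = wells holding no yeast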
# tim10-1 confirm – growth inhibitors of tim10-1 mutant yeast, confirmation, single concentration, luminescence, S. cerevisiae | shares compounds with tim10-1 inh | 7,400 tested, 56% active | S. cerevisiae tim10-1 ts strain growth, BacTiter-Glo, 24 h | inhibition, % at 20 µM;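 active = inhibition of yeast growth at or above a set limit in either of two repeat tests at 20 µM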;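 note: tim10-1 mutant grown at permissive 25 °C to find synthetic lethal compounds; 0% = DMSO yeast wells and 100% = medium wells without yeast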
# tim10 confirm – growth inhibitors of wild-type TIM10 yeast, confirmation, counter-screen for tim10-1 synthetic lethality project, single concentration, luminescence, S. cerevisiae; 4,600 tested, 63% active; inhibition, % at 10 µM; shares compounds with TIM10 inh; S. cerevisiae tim10 strain growth, BacTiter-Glo luminescence, 24 h; AID 463215, 2010;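 active = inhibition of yeast growth at or above a set limit in either of two replicates at 10 µM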;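 note: this counterscreen used the strain with wild-type TIM10; 0% = yeast with DMSO and 100% = medium wells lacking yeast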
# * marks the source's active call; other numbers are inactive results; x = no result shown.
SMILES,XBP1 UPR activ,UPR CHOP act,TIM10 inh,tim23-1 inh,tim10-1 inh,tim10-1 confirm,tim10 confirm
Cc1nn(-c2ccccc2)c(Cl)c1/C=C/C(=O)c1ccccc1,1,3,46*,-4,41*,48*,40*
Cc1ccc(S(=O)(=O)NCC(C)n2nc(C)nc2C)cc1 (stereo not drawn),-1,3,5,-3,-7,x,x
N/C(Cc1ccc(Cl)cc1Cl)=N\OC(=O)c1cccs1,0,0,86*,34,73*,37*,86*
Cc1cccc2sc(NC(=O)C3CC3)nc12,2,2,12,26,6,x,x
Cc1nc2ccccc2c(=O)n1NC(=O)COc1ccccc1,-1,-1,-7,-6,-2,x,x
Cc1ccc(C)c(NC(=S)NCc2ccc3[nH]c4c(c3c2)CCCC4)c1,1,0,43*,43,45*,35*,40*
N#C/C(=C/c1cccnc1)c1ccccc1,1,1,5,18,1,x,x
S=C(NCCCc1ccccc1)Nc1ccc(Cl)cc1,2,1,47*,47,55*,52*,-27
Cc1ccc(NC(=O)CN2CCCN(S(=O)(=O)c3ccc(Br)s3)CC2)cc1,-5,-1,42*,37,44*,32*,29
CCN(CC)CCNC(=O)c1cc2c(s1)-c1ccccc1SC2,0,2,8,-1,-56,x,x
CCc1ccc2c(c1)C1(NN=C(c3cccc4ccccc34)S1)C(=O)N2 (stereo not drawn),7,95*,55*,50,54*,47*,59*
N/C(Cc1ccc(Cl)cc1Cl)=N\OC(=O)Cc1cccs1,3,3,49*,28,48*,38*,8
O=C(Nc1ccccc1)c1ccccc1N=Cc1ccccc1O,-1,1,4,12,-5,x,x
O=C(/C=C/c1cn(-c2ccccc2)nc1-c1cccnc1)c1ccco1,-5,-1,48*,41,57*,48*,41*
Cc1cc(C)cc(NC(=S)NC(=O)Cc2ccccc2)c1,1,0,40*,47,44*,30*,40*
COc1ccc(CCNC(=O)c2nn(C)c3c2CS(=O)(=O)c2ccccc2-3)c(OC)c1,-6,1,9,23,29,x,x
CC(C)(CNC(=O)c1cc(Cl)c(O)c(Cl)c1)N1CCCCC1,-2,1,10,-8,-16,x,x
CCOC(=O)CSc1nc2cc(OCC)ccc2cc1C#N,12,3,9,38,24,x,x
CCn1cc([N+](=O)[O-])c(C(=O)N2CCOCC2)n1,-1,-2,-2,15,4,x,x
COC(=O)CCCn1c(C)cc(C(=O)CCl)c1C,3,8,42*,36,45*,37*,36*
N/C(=N\OC(=O)CCCOc1ccccc1)c1ccccc1,-2,0,51*,41,44*,37*,35*
CCO/C=N/Nc1nc(C(F)(F)F)nc2c1cnn2Cc1ccccc1,-6,0,56*,40,59*,56*,58*
Cc1cc(OC(C)C(=O)NCCCN2CCOCC2)c2c(C)c(C)c(=O)oc2c1 (stereo not drawn),-3,1,-3,-10,-3,x,x
N=c1c(-c2nc3ccccc3[nH]2)cc(C(=O)c2cccs2)nn1-c1ccccc1,4,3,16,3,36,x,x
O=C(NCc1ccc2c(c1)OCO2)C(=O)NCC1OCCCN1S(=O)(=O)c1ccc(F)cc1 (stereo not drawn),-2,3,9,2,-9,x,x
SMILES,XBP1 UPR activ,UPR CHOP act,TIM10 inh,tim23-1 inh,tim10-1 inh,tim10-1 confirm,tim10 confirm
COc1cc(/C=C2\SC(c3ccc(C)cc3)=NC2=O)ccc1O,-3,-6,46*,50,52*,31*,43*
CC(=O)c1ccc(OCc2cc(C(=O)N(C)CCOc3ccc(C)cc3)no2)cc1,-3,4,16,21,27,x,x
CCCCNC(=S)Nc1ccc(SC(F)F)cc1,0,5,41*,43,53*,36*,30*
Cc1cc(C)c2c(=O)n(CC(=O)Nc3ccc(Cl)cc3)sc2n1,-1,3,86*,18,91*,93*,96*
O=C1C2CC=CCC2C(=O)N1Cc1nnc(-c2ccccc2Br)o1 (stereo not drawn),1,0,3,13,9,x,x
NNc1nc2c(Cl)ccc(Cl)c2s1,-1,0,53*,47,58*,58*,3
NC[C@H](O)c1ccc(O)c(O)c1,-5,2,-1,-5,-1,x,x
Cc1nn(-c2ccc(F)cc2)c(C)c1NS(=O)(=O)c1ccc(Cl)cc1,-3,-1,51*,48,48*,40*,22
CN(C(=O)COC(=O)c1ccc2c(c1)OCCO2)c1ccccc1,-1,1,50*,48,44*,48*,43*
Clc1ccc2c(c1)c1cc(Cl)ccc1n2CN1CCOCC1,2,0,51*,-12,63*,39*,59*
COc1ccc(-n2c(C)cc(C(=O)Cn3nc(C(=O)O)c4ccccc4c3=O)c2C)cc1,-2,-1,24,27,17,x,x
Cc1ccccc1-c1cc(-c2ccccc2O)n[nH]1,1,5,65*,44,45*,14,6
O=C(Cc1cccs1)Nc1nc(-c2ccc(F)cc2F)cs1,-1,2,52*,41,41*,34*,41*
CCOC(=O)C1CCN(C(=O)c2sc3nc(-c4ccccc4)cn3c2C)CC1,-3,4,57*,41,66*,60*,52*
O=C(Nc1ccccc1N1CCOCC1)c1ccc([N+](=O)[O-])s1,-3,0,61*,14,66*,72*,84*
Cc1ccc(S(=O)(=O)N2CCOCC2)cc1C(=O)Nc1nc(-c2cccnc2)cs1,1,-1,7,1,5,x,x
